The values that follow come from ChEMBL document CHEMBL1136723, “A novel atypical retinoid endowed with proapoptotic and antitumor activity” (J Med Chem, 2003).

Molecules are shown by their SMILES.

Test [1] relates to IGROV-1. Description: (§1) Apoptosis was determined my morphological analysis of propidium-iodide-stained cells following 24 hr exposure to IC80 (0.5 uM), value expressed as percentage of apoptotic cells versus total cell number. Type of test: functional, Homo sapiens.
The subject of test [2] is DU-145. The test is described as §1. It counts as functional, Homo sapiens.
The test system of the next test is SAOS-2. The experiment in a line: Antiproliferative effect of compound on SAOS cell line. The settings on record: Homo sapiens. It counts as functional, cell-based. In short, it runs like this: (§2)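 Human tumor cell lines exposed to drug for 72 h. Growth was measured by cell counting. IC50, the concentration giving 50% inhibition of cell growth, was read from dose–response curves.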

The subject of the next test is LoVo. The experiment in a line: Antiproliferative effect of compound on LoVo cell line expressing wild-type p53. Type of test: functional, cell-based. Conditions: Homo sapiens. In short, it runs like this: as §2
The test system of another test is PC-3. Description: Antiproliferative effect of compound on PC3 cell line. It counts as functional, cell-based. Conditions: Homo sapiens. In short, it runs like this:
as §2

For a further test, the system named is NCI-H460. The experiment in a line: Antiproliferative effect of compound on H460 cell line expressing wild-type p53. Type of test: functional, cell-based. Conditions: Homo sapiens. In a few lines:
as §2

The subject of a further test is GBM. Description: Antiproliferative effect of compound on GBM cell line expressing mutant p53. Type of test: functional, cell-based. Conditions: Homo sapiens. In a few lines: as §2
In test [3] the test system is IGROV-1. The experiment in a line: (§3) Apoptosis was determined my morphological analysis of propidium-iodide-stained cells following 72 hr exposure to IC80 (0.5 uM), value expressed as percentage of apoptotic cells versus total cell number. Type of test: functional, Homo sapiens.
The subject of test [4] is DU-145. The description is as §3. It counts as functional, Homo sapiens.
Test [5] relates to IGROV-1. The experiment in a line: (§4) Apoptosis was determined my morphological analysis of propidium-iodide-stained cells following 48 hr exposure to IC80 (0.5 uM), value expressed as percentage of apoptotic cells versus total cell number. Type of test: functional, Homo sapiens.
The test system of test [6] is DU-145. The description is as §4. It counts as functional, Homo sapiens.
In another test the test system is HCT-116. The experiment in a line: Antiproliferative effect of compound on HCT116 cell line expressing wild-type p53. It counts as functional, cell-based. Conditions: Homo sapiens. In short, it runs like this:
as §2

Another test concerns Me665/2/21. Description: Antiproliferative effect of compound on Me665/2/21 cell line expressing mutant p53. It counts as functional, cell-based. Conditions: Homo sapiens. In short, it runs like this: as §2
Another test has as its system A-431. The experiment in a line: Antiproliferative effect of compound on A431 cell line expressing mutant p53. It counts as functional, cell-based. The settings on record: Homo sapiens. In a few lines: as §2
For a further test, the system named is LNCaP. Description: Antiproliferative effect of compound on LNcaP cell line expressing wild-type p53. Type of test: functional, cell-based. The settings on record: Homo sapiens. In a few lines: as §2
The test system of test [7] is DU-145. Description: Antiproliferative effect of compound on DU145 cell line expressing mutant p53. Type of test: functional, cell-based. The settings on record: Homo sapiens. In short, it runs like this: as §2
Test [8] relates to IGROV-1. The experiment in a line: Antiproliferative effect of compound on IGROV-1 cell line expressing wild-type p53. It counts as functional, cell-based. The settings on record: Homo sapiens. In short, it runs like this:
as §2

Another test relates to U2OS. The experiment in a line: Antiproliferative effect of compound on U2OS cell line expressing wild-type p53. It counts as functional, cell-based. The settings on record: Homo sapiens. In short, it runs like this: as §2
In another test the test system is A2780. Description: Antiproliferative effect of compound on A2780/DX cell line. It counts as functional, cell-based. Conditions: Homo sapiens. In short, it runs like this: as §2

On to `O=C(O)c1ccc2cc(-c3ccc(O)c(C45CC6CC(CC(C6)C4)C5)c3)ccc2c1` [O-DEMETHYLATED ADAPALENE], for which the Apoptosis came out at 22% with IGROV-1 [1]; 16% with DU-145 [2]; 38% in the test with IGROV-1 [3]; 30% with DU-145 [4]; 15% in the test on IGROV-1 [5]; 33% in the test on DU-145 [6]. Moreover, the IC50 in the test on SAOS-2 was found to be 0.67 µM; with LoVo, 0.49 µM; with PC-3, 0.43 µM; in the test on NCI-H460, 0.43 µM; in the test with GBM it was 0.55 µM; in the test on HCT-116, 0.68 µM. Besides, the concentration for half-maximal inhibition (IC50) amounted to 0.42 µM in the test on Me665/2/21; 0.51 µM with A-431; 0.32 µM with LNCaP; 0.28 µM in the test with DU-145 [7]; 0.35 µM with IGROV-1 [8]; 0.44 µM in the test with U2OS.
On to `O=C(O)/C=C/c1ccc(-c2ccc(O)c(C34CC5CC(CC(C5)C3)C4)c2)cc1` [ADAROTENE], for which the Apoptosis with IGROV-1 [1] stood at 42%; in the test with DU-145 [2] it was 24%; in the test on IGROV-1 [3], 44%; in the test with DU-145 [4], 50%; in the test with IGROV-1 [5] it was 46%; with DU-145 [6] it was 44%. Besides, the IC50 is 0.25 µM in the test with SAOS-2; 0.15 µM in the test with LoVo; 0.21 µM with PC-3; 0.19 µM in the test with NCI-H460; 0.18 µM in the test with GBM; 0.32 µM in the test on HCT-116. In addition, the IC50 in the test on Me665/2/21 was determined as 0.25 µM; in the test on A-431, 0.25 µM; in the test with A2780 it was 0.1 µM; in the test with LNCaP, 0.12 µM; with DU-145 [7] it was 0.1 µM; in the test with IGROV-1 [8], 0.23 µM. The molecule further came in with an IC50 with U2OS of 0.26 µM.
